Measured values: ChEMBL document CHEMBL1158503, “Design and preliminary structure-activity relationship of redox-silent semisynthetic tocotrienol analogues as inhibitors for breast cancer proliferation and invasion” (Bioorg Med Chem, 2010)
Activity calls are given as the source filed them. The calls are words filed in the database; no cut-off is given here.

Legend:
MDA-MB-231 [1] = assay: Antiproliferative activity against human MDA-MB-231 cells after 96 hrs by MTT assay; type: functional, cell-based; conditions: MDA-MB-231, 96 h
Summary of the method: (§1)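 Cells were grown in RPMI with 10% FBS, 2 mmol/L glutamine and penicillin/streptomycin at 37 °C, 5% CO2. They were seeded at 8 × 10^3 cells/well and left to attach for 24 h. Medium was then changed to serum-free RPMI containing compound at 20, 10, 5 or 2 µM for 96 h. MTT was added for 4 h, then solubilized, and A570 read. Cell number came from a hemocytometer standard curve. IC50 was taken by nonlinear regression of log concentration vs cells/well.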

MCF7 = assay: Antiproliferative activity against human MCF7 cells after 96 hrs by MTT assay; type: functional, cell-based; conditions: MCF7, 96 h; summary of the method: as §1
MDA-MB-231 [2] = assay: Antiinvasive activity in human MDA-MB-231 at 5 uM after 24 hrs by BME cell invasion assay; type: functional, cell-based
Summary of the method: (§2)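 Cultrex 96-well BME invasion kit (Boyden-type, 8 µm PET membrane), BME 1X coat set overnight at 37 °C. 50,000 MDA-MB-231 cells in serum-free RPMI put in the top chamber with compound at 5 µM. The lower chamber held RPMI with 10% FBS, fibronectin and 10 nM fMLP as chemoattractants. Migration ran 24 h at 37 °C. Invaded cells were loaded with calcein-AM for 1 h and read by fluorescence (ex 485/em 520 nm).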

MDA-MB-231 [3] = assay: Antiinvasive activity in human MDA-MB-231 assessed as cell migration at 5 uM after 24 hrs by BME cell invasion assay; type: functional, cell-based; summary of the method: as §2
[4] = Inhibition of EGF-dependent mouse +SA cells growth; type: functional, +SA cell
[5] = Ratio of IC50 for gamma-tocotrienol to IC50 for drug against mouse +SA cells after 4 days by MTT assay; type: functional, +SA cell
[6] = Antiproliferative activity against mouse +SA cells after 4 days by MTT assay; type: functional, cell-based; conditions: +SA cell, 96 h
Summary of the method: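 +SA mouse mammary epithelial cells were kept in serum-free medium with 10 ng/mL EGF and 10 µg/mL insulin as mitogens. They were plated at 5 × 10^4 cells/well, 6 wells/group, and fed compound at 0.01–1000 µM. Viable cell number was measured by MTT after 4 days of culture.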

Question: What does the source list for `CC(C)=CCC/C(C)=C/CC/C(C)=C/CC[C@]1(C)CCc2cc(OC(=O)NCc3ccccc3)cc(C)c2O1`?
Answer: IC50 (MDA-MB-231 [1]): > 10 µM; IC50 (MCF7): > 20 µM

Question: With `CC(C)=CCC/C(C)=C/CC/C(C)=C/CC[C@]1(C)CCc2cc(O)cc(C)c2O1` [DELTA-TOCOTRIENOL] as the molecule, how does the IC50 (MDA-MB-231 [1]) read?
Answer: > 10 µM

Question: And the IC50 (MCF7)?
Answer: 15.5 µM

Question: With `CC(C)=CCC/C(C)=C/CC/C(C)=C/CC[C@]1(C)CCc2cc(OC(=O)NC(=O)Oc3ccccc3)c(C)c(C)c2O1` as the molecule, how does the IC50 (MCF7) read?
Answer: > 20 µM

Question: With `COc1cc(COc2c(C)c(C)c3c(c2C)CC[C@@](C)(CC/C=C(\C)CC/C=C(\C)CCC=C(C)C)O3)cc(OC)c1` as the molecule, how does the Activity (MDA-MB-231 [2]) read?
Answer: inactive

Question: Which IC50 (MDA-MB-231 [1]) does the source give for `CC(C)=CCC/C(C)=C/CC/C(C)=C/CC[C@]1(C)CCc2cc(OC(=O)NS(=O)(=O)c3ccc(Cl)cc3)c(C)c(C)c2O1` here?
Answer: > 10 µM

Question: What about the IC50 (MCF7) of the same molecule?
Answer: > 20 µM

Question: For `CC(C)=CCC/C(C)=C/CC/C(C)=C/CC[C@]1(C)CCc2cc(OCCC(C)C)c(C)c(C)c2O1`, which Activity (MDA-MB-231 [2]) is on record?
Answer: inactive

Question: With `CC(C)=CCC/C(C)=C/CC/C(C)=C/CC[C@]1(C)CCc2c(C)c(OC(=O)NS(=O)(=O)c3ccccc3)c(C)c(C)c2O1` as the molecule, how does the IC50 (MDA-MB-231 [1]) read?
Answer: > 10 µM

Question: What about the IC50 (MCF7) of the same molecule?
Answer: 4.5 µM

Question: With `Cc1c(C)c2c(c(C)c1OC(=O)[C@@H](N)CCCCN)CC[C@@](C)(CCCC(C)CCCC(C)CCCC(C)C)O2` (some centres undefined) as the molecule, how does the IC50 (MCF7) read?
Answer: 12 µM

Question: With `CC(C)=CCC/C(C)=C/CC/C(C)=C/CC[C@]1(C)CCc2c(C)c(OC(=O)NCc3ccccc3)c(C)c(C)c2O1` as the molecule, how does the Activity (MDA-MB-231 [3]) read?
Answer: 8%

Question: And the IC50 (MDA-MB-231 [1])?
Answer: 7.2 µM

Question: And the IC50 (MCF7)?
Answer: > 20 µM

Question: For `COc1cc(COc2cc3c(c(C)c2C)O[C@](C)(CC/C=C(\C)CC/C=C(\C)CCC=C(C)C)CC3)cc(OC)c1`, which Activity (MDA-MB-231 [2]) is on record?
Answer: inactive

Question: With `CC(C)=CCC/C(C)=C/CC/C(C)=C/CC[C@]1(C)CCc2c(C)c(OC(=O)NS(=O)(=O)c3ccc(Cl)cc3)c(C)c(C)c2O1` as the molecule, how does the IC50 (MDA-MB-231 [1]) read?
Answer: > 10 µM

Question: And the IC50 (MCF7)?
Answer: 5.1 µM

Question: Which results are given for `CC(C)=CCC/C(C)=C/CC/C(C)=C/CC[C@]1(C)CCc2cc(OC(=O)NS(=O)(=O)c3ccc(Cl)cc3)cc(C)c2O1`?
Answer: IC50 (MDA-MB-231 [1]): > 10 µM; IC50 (MCF7): > 20 µM

Question: With `CC(C)=CCC/C(C)=C/CC/C(C)=C/CC[C@]1(C)CCc2cc(OC(=O)NC(=O)Oc3ccccc3)cc(C)c2O1` as the molecule, how does the IC50 (MCF7) read?
Answer: 5.6 µM

Question: Which IC50 (MCF7) does the source give for `Cc1cc(C)c2c(c1C)O[C@](C)(CCCC(C)CCCC(C)CCCC(C)C)CC2` (some centres undefined) here?
Answer: 329 µM

Question: With `CC(C)=CCC/C(C)=C/CC/C(C)=C/CC[C@]1(C)CCc2c(C)c(O)c(C)c(C)c2O1` [ALPHA-TOCOTRIENOL] as the molecule, how does the IC50 (MDA-MB-231 [1]) read?
Answer: > 10 µM

Question: What about the IC50 (MCF7) of the same molecule?
Answer: > 20 µM

Question: With `CC(C)=CCCOc1cc2c(c(C)c1C)O[C@](C)(CC/C=C(\C)CC/C=C(\C)CCC=C(C)C)CC2` as the molecule, how does the Activity (MDA-MB-231 [2]) read?
Answer: inactive

Question: With `CC(C)=CCC/C(C)=C/CC/C(C)=C/CC[C@]1(C)CCc2cc(O)c(C)c(C)c2O1` [GAMMA-TOCOTRIENOL] as the molecule, how does the “inhibition (INH)” value [4] read?
Answer: 50%

Question: What about the IC50 (MDA-MB-231 [1]) of the same molecule?
Answer: > 10 µM

Question: And the IC50 (MCF7)?
Answer: 11.4 µM

Question: Which Activity (MDA-MB-231 [2]) does the source give for `CC(C)=CCC/C(C)=C/CC/C(C)=C/CC[C@]1(C)CCc2cc(OC/C=C(\C)CC/C=C(\C)CCC=C(C)C)cc(C)c2O1` here?
Answer: inactive

Question: Which Activity (MDA-MB-231 [2]) does the source give for `COc1cccc(COc2c(C)c(C)c3c(c2C)CC[C@@](C)(CC/C=C(\C)CC/C=C(\C)CCC=C(C)C)O3)c1` here?
Answer: inactive

Question: What does the source list for `CC(C)=CCC/C(C)=C/CC/C(C)=C/CC[C@]1(C)CCc2cc(OC(=O)NS(=O)(=O)c3ccccc3)c(C)c(C)c2O1`?
Answer: IC50 (MDA-MB-231 [1]): > 10 µM; IC50 (MCF7): > 20 µM

Question: For `CC(C)=CCC/C(C)=C/CC/C(C)=C/CC[C@]1(C)CCc2cc(OC(=O)NS(=O)(=O)c3ccc(C)cc3)c(C)c(C)c2O1`, which “Ratio IC50” value [5] is on record?
Answer: 2

Question: What about the IC50 [6] of the same molecule?
Answer: 2 µM

Question: And the IC50 (MDA-MB-231 [1])?
Answer: > 10 µM

Question: What about the IC50 (MCF7) of the same molecule?
Answer: 2.4 µM

Question: With `CC(C)=CCC/C(C)=C/CC/C(C)=C/CC[C@]1(C)CCc2cc(OC(=O)NCc3ccccc3)c(C)c(C)c2O1` as the molecule, how does the Activity (MDA-MB-231 [2]) read?
Answer: Active

Question: And the IC50 (MDA-MB-231 [1])?
Answer: > 10 µM

Question: What about the IC50 (MCF7) of the same molecule?
Answer: > 20 µM

Question: For `COc1cc2c(c(C)c1C)O[C@](C)(CC/C=C(\C)CC/C=C(\C)CCC=C(C)C)CC2`, which Activity (MDA-MB-231 [2]) is on record?
Answer: inactive

Question: With `CC(C)=CCC/C(C)=C/CC/C(C)=C/CC[C@]1(C)CCc2cc(OC(=O)Nc3ccccc3)cc(C)c2O1` as the molecule, how does the IC50 (MDA-MB-231 [1]) read?
Answer: > 10 µM

Question: What about the IC50 (MCF7) of the same molecule?
Answer: > 20 µM

Question: For `Cc1c(C)c2c(c(C)c1OC(=O)CCC(=O)O)CC[C@@](C)(CCCC(C)CCCC(C)CCCC(C)C)O2` (some centres undefined), which IC50 (MCF7) is on record?
Answer: > 368 µM

Question: For `CC(C)=CCC/C(C)=C/CC/C(C)=C/CC[C@]1(C)CCc2c(C)c(OC(=O)NC(=O)Oc3ccccc3)c(C)c(C)c2O1`, which IC50 (MDA-MB-231 [1]) is on record?
Answer: > 10 µM

Question: What about the IC50 (MCF7) of the same molecule?
Answer: > 20 µM

Question: Which Activity (MDA-MB-231 [2]) does the source give for `CC(C)=CCC/C(C)=C/CC/C(C)=C/CC[C@]1(C)CCc2cc(OC(=O)NS(=O)(=O)c3ccc(C)cc3)cc(C)c2O1` here?
Answer: Active

Question: What about the IC50 (MDA-MB-231 [1]) of the same molecule?
Answer: 6.6 µM

Question: And the IC50 (MCF7)?
Answer: > 20 µM

Question: For `CC(C)=CCC/C(C)=C/CC/C(C)=C/CC[C@]1(C)CCc2cc(OC(=O)Nc3ccccc3)c(C)c(C)c2O1`, which IC50 (MDA-MB-231 [1]) is on record?
Answer: > 10 µM

Question: And the IC50 (MCF7)?
Answer: > 20 µM

Question: What does the source list for `CC(C)=CCC/C(C)=C/CC/C(C)=C/CC[C@]1(C)CCc2c(C)c(OC(=O)NS(=O)(=O)c3ccc(C)cc3)c(C)c(C)c2O1`?
Answer: IC50 (MDA-MB-231 [1]): > 10 µM; IC50 (MCF7): 6.1 µM

Question: For `CC(C)=CCC/C(C)=C/CC/C(C)=C/CC[C@]1(C)CCc2cc(OC(=O)NS(=O)(=O)c3ccccc3)cc(C)c2O1`, which IC50 (MDA-MB-231 [1]) is on record?
Answer: > 10 µM

Question: What about the IC50 (MCF7) of the same molecule?
Answer: 6.1 µM

Question: Which Activity (MDA-MB-231 [2]) does the source give for `CC(C)=CCC/C(C)=C/CC/C(C)=C/CC[C@]1(C)CCc2cc(OC/C=C(\C)CC/C=C(\C)CCC=C(C)C)c(C)c(C)c2O1` here?
Answer: inactive

Question: For `COc1cccc(COc2cc3c(c(C)c2C)O[C@](C)(CC/C=C(\C)CC/C=C(\C)CCC=C(C)C)CC3)c1`, which Activity (MDA-MB-231 [2]) is on record?
Answer: inactive

Question: With `CC(C)=CCC/C(C)=C/CC/C(C)=C/CC[C@]1(C)CCc2c(C)c(OC(=O)Nc3ccccc3)c(C)c(C)c2O1` as the molecule, how does the IC50 (MDA-MB-231 [1]) read?
Answer: > 10 µM

Question: And the IC50 (MCF7)?
Answer: > 20 µM

Question: For `CC(C)=CCC/C(C)=C/CC/C(C)=C/CC[C@]1(C)CCc2c(C)c(OC/C=C(\C)CC/C=C(\C)CCC=C(C)C)c(C)c(C)c2O1`, which Activity (MDA-MB-231 [2]) is on record?
Answer: inactive
